Measured values: ChEMBL document CHEMBL5724801, “EUbOPEN Chemogenomics Library - Multiplex” (2024)
Several values for one entry are separate records, joined by “and”; a condition that tells them apart may be missing. Equal values may be shown once.

System: U2OS
Assay: Multiplex assay against U2OS
Format: toxicity, cell-based
Conditions: human
How it was run: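 Per cents of healthy-nucleus cells form the tubulin, mitochondrial-mass and membrane-permeability phenotype values. Live cells were stained at seeding with Hoechst33342, BioTracker Green Microtubule Cytoskeleton Dye, MitoTracker Red and Annexin V Alexa Fluor 680. After compound addition they were imaged on a CQ1 microscope at 37°C and 5% CO2, and CellPathfinder machine-learning gating split them into Hoechst high-intensity objects or normal cells, normal cells into healthy, pyknosed or fragmented nuclei, and pyknosed cells into mitotic or apoptotic.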

[1] = 12 h, 1 µM, compound concentration 1 uM
[2] = 12 h, 10 µM, compound concentration 10 uM
[3] = 24 h, 1 µM, compound concentration 1 uM
[4] = 24 h, 10 µM, compound concentration 10 uM
[5] = 48 h, 1 µM, compound concentration 1 uM
[6] = 48 h, 10 µM, compound concentration 10 uM

## Cc1ccc(/C(=C\CN2CCCC2)c2ccccn2)cc1 [TRIPROLIDINE]
[1]
  Population Apoptotic (%): 85%
  Population Fragmented Nuclei (%): 29% and 18%
  Population Healthy Nuclei (%): 61% and 70%
  Population Hoechst High Intensity Objects (%): 2% and 3%
  Population Membrane Permeable-Phenotype (%): 4% and 6%
  Population Mitochondria Different-Phenotype (%): 2% and 1%
  Population Mitotic Cells (%): 15% and 14%
  Population Normal (%): 97% and 96%
  Population Pyknosed Nuclei (%): 8% and 11%
  Population Tubulin-Different-Phenotype (%): 1% and 5%
  Total Cell Count: 244 and 126
[2]
  Population Apoptotic (%): 87% and 75%
  Population Fragmented Nuclei (%): 25% and 15%
  Population Healthy Nuclei (%): 64% and 77%
  Population Hoechst High Intensity Objects (%): 3% and 0%
  Population Membrane Permeable-Phenotype (%): 29% and 14%
  Population Mitochondria Different-Phenotype (%): 23% and 18%
  Population Mitotic Cells (%): 12% and 25%
  Population Normal (%): 96% and 99%
  Population Pyknosed Nuclei (%): 9% and 7%
  Population Tubulin-Different-Phenotype (%): 24% and 15%
  Total Cell Count: 264 and 114
[3]
  Population Apoptotic (%): 89% and 81%
  Population Fragmented Nuclei (%): 23% and 20%
  Population Healthy Nuclei (%): 66% and 68%
  Population Hoechst High Intensity Objects (%): 1% and 4%
  Population Membrane Permeable-Phenotype (%): 4% and 9%
  Population Mitochondria Different-Phenotype (%): 3% and 6%
  Population Mitotic Cells (%): 10% and 18%
  Population Normal (%): 98% and 96%
  Population Pyknosed Nuclei (%): 9% and 11%
  Population Tubulin-Different-Phenotype (%): 2% and 5%
  Total Cell Count: 297 and 150
[4]
  Population Apoptotic (%): 75% and 78%
  Population Fragmented Nuclei (%): 27% and 19%
  Population Healthy Nuclei (%): 62% and 70%
  Population Hoechst High Intensity Objects (%): 2% and 1%
  Population Membrane Permeable-Phenotype (%): 12% and 11%
  Population Mitochondria Different-Phenotype (%): 15% and 13%
  Population Mitotic Cells (%): 24% and 21%
  Population Normal (%): 97% and 98%
  Population Pyknosed Nuclei (%): 10% and 9%
  Population Tubulin-Different-Phenotype (%): 8% and 6%
  Total Cell Count: 320 and 149
[5]
  Population Apoptotic (%): 86% and 76%
  Population Fragmented Nuclei (%): 17%
  Population Healthy Nuclei (%): 73% and 75%
  Population Hoechst High Intensity Objects (%): 2% and 3%
  Population Membrane Permeable-Phenotype (%): 3% and 5%
  Population Mitochondria Different-Phenotype (%): 3%
  Population Mitotic Cells (%): 13% and 23%
  Population Normal (%): 97% and 96%
  Population Pyknosed Nuclei (%): 9% and 6%
  Population Tubulin-Different-Phenotype (%): 3% and 4%
  Total Cell Count: 398 and 209
[6]
  Population Apoptotic (%): 86% and 89%
  Population Fragmented Nuclei (%): 24% and 15%
  Population Healthy Nuclei (%): 65% and 74%
  Population Hoechst High Intensity Objects (%): 2% and 4%
  Population Membrane Permeable-Phenotype (%): 11% and 9%
  Population Mitochondria Different-Phenotype (%): 8%
  Population Mitotic Cells (%): 13% and 10%
  Population Normal (%): 97% and 95%
  Population Pyknosed Nuclei (%): 9%
  Population Tubulin-Different-Phenotype (%): 7% and 6%
  Total Cell Count: 453 and 203
